MC4R ag barr: MC4R agonists recruiting beta-arrestin, primary screen, cell-based, luminescence, agonist arm of biased-ligand search. Melanocortin receptor 4 (Homo sapiens), P32245. U2OS MC4R beta-arrestin complementation; percent of melanotan II response, DMSO zero. activation, % at 8.9 µM. 360,000 compounds, 0.98% hits;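 active = activation above a per-plate cutoff, the mean activation of sample wells on that plate plus 3 SD, cut at about 8% in these data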
Target sequence (P32245 whole entry, looked up): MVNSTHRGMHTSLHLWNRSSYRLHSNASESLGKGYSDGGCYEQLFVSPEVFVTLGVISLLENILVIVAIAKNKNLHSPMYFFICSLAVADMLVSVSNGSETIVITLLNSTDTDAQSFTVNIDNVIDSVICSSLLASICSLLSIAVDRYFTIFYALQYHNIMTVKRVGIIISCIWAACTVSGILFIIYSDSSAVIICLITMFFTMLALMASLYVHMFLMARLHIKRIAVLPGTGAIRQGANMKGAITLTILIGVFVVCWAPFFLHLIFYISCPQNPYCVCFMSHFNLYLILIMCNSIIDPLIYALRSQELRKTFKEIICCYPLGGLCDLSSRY
NOD2 RIPK2 PPI: NOD2-RIPK2 binding disruptors in cells, primary screen, fluorescence, CHO cells, BLA complementation; Receptor-interacting serine/threonine-protein kinase 2 (Homo sapiens), O43353; CCF4 ratio; inhibition, % at 4.98 µM; 360,000 compounds, 0.38% hits; AID 624267, 2012; in the data active = inhibition above about 21%
TLR4 MyD88 comp: inhibitors of TLR4-MyD88 association in cells, primary screen, cell-based, HeLa CL3-4, BLA complementation, FRET ratio; inhibition, % at 8.4 µM; Toll-like receptor 4 (Homo sapiens) + Myeloid differentiation primary response protein …; 200,000 compounds, 0.18% hits; AID 861, 2007; HeLa CL3-4 TLR4/MyD88 BLA complementation; in the data active = inhibition above about 25%
MC4R antag cAMP: MC4R antagonists of cAMP signaling, primary screen, cell-based, TR-FRET, antagonist arm of biased-ligand search | Melanocortin receptor 4 (Homo sapiens), P32245 | MC4R-expressing cells, MTII-stimulated cAMP, LANCE TR-FRET | inhibition, % at 6.5 µM | 360,000 compounds, 0.48% hits;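 active = inhibition above its plate's cutoff, the mean of tested wells on that plate plus 3 SD, cut at about 29% in these data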
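System: U2OS cells stably expressing human melanocortin 4 receptor (MC4R). Reagent: Melanotan II challenge after compound preincubation. Doses: 6.5 µM. Times: 30-min compound, 1-h challenge, 1-h detection, room temperature. Measured by: TR-FRET with Eu-cAMP and labeled anti-cAMP, 671 nm. Replicates: singlicate.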
TLR9-MyD88 block: inhibitors of TLR9-MyD88 association in cells, primary screen, cell-based, CHO, BLA complementation, fluorescence | AID 504734, 2011 | 340,000 compounds, 0.21% hits | Toll-like receptor 9 (Homo sapiens) + Myeloid differentiation primary response protein … | inhibition, % at 4.98 µM | CCF4 FRET ratio;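 active = inhibition above the mean over all tested compounds plus 3 SD, cut at about 21% in these data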
MC4R barr ag: MC4R beta-arrestin agonists, retest, confirmation, cell-based, luminescence, U2OS; shares compounds with MC4R ag barr; U2OS MC4R beta-arrestin recruitment; scaled DMSO 0%, Melanotan II 100%; activation, % at 8.9 µM; 2,400 compounds, 31% hits;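 active = mean activation across replicates above the hit cutoff set in the earlier primary screen, cut at about 8% in these data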
MOR-DOR barr ag: agonists of MOR-DOR heterodimerization, counter-screen for MC4R biased agonist project, cell-based, luminescence; shares compounds with MC4R ag barr; activation, % at 9.2 µM; U2OS PathHunter beta-arrestin, beta-gal luminescence; percent of deltorphin B response, DMSO zero; 2,400 compounds, 5.8% hits;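 active = mean activation across replicates exceeds the hit threshold derived in the earlier primary screen, cut at about 18% in these data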
Numbers stand for hits; i = inactive; nt = not tested or not shown. In the library only some 1.8% were active in any assay of this set; here they are far more common.

SMILES	MC4R ag barr	NOD2 RIPK2 PPI	TLR4 MyD88 comp	MC4R antag cAMP	TLR9-MyD88 block	MC4R barr ag	MOR-DOR barr ag
CCCCCCOc1ccc(/C(C)=N/NC2=NCCN2)cc1[N+](=O)[O-]	14.3	i	i	i	i	11.5	i
COc1cc2nc(Nc3ccc(C)c(Cl)c3)nc(N)c2cc1OC	11	i	nt	i	i	18	i
CCCOc1ccc(C(=O)NC2CCSc3ccccc32)cc1 (centres undefined)	17.0	i	nt	i	i	i	i
O=C(/C=C/c1ccc(Cl)cc1)NC(=S)Nc1ccc(N2CCOCC2)c(Cl)c1	15.0	i	i	i	i	i	i
CC(=O)NCC1COc2ccccc2O1 (centres undefined)	i	i	nt	i	i	nt	nt
CCc1cc2cccc(C)c2nc1SCC(=O)c1ccc(NC(C)=O)cc1	10.3	i	i	i	i	i	i
OC(CNCCC1C=Nc2ccccc21)Cn1c2ccc(Cl)cc2c2cc(Cl)ccc21 (centres undefined)	17	i	i	i	i	i	31
COc1ccc(/C(C)=N/NC(=O)c2nnn(-c3nonc3N)c2CN(C)c2ccccc2)cc1	13	i	nt	i	i	i	i
O=C(NCC1CC1)Nc1cccc(Cl)c1	i	i	nt	i	i	nt	nt
COc1ccccc1NS(=O)(=O)c1ccc(C)c(NS(=O)(=O)c2cc(NC(C)=O)ccc2OC)c1	i	i	nt	i	i	nt	nt
Cc1cccc2c(N=Nc3ccccc3)c(O)[nH]c12	15	i	nt	i	i	i	i
CC(C)(C)c1cc(C(=O)Nc2ccc(F)cc2)n(Cc2ccc(F)cc2)n1	9.6	i	nt	i	nt	i	i
COc1c(C(=O)Nc2ccc3[nH]c(=O)[nH]c3c2)cc2ccccc2c1Br	12.2	i	i	i	i	i	i
CC1CCCCC1NC(=O)NC(=O)COC(=O)c1ccc(OC(F)F)cc1 (centres undefined)	10.2	i	nt	i	i	i	i
CCCCCCN1C=C/C(=C\C=C(C#N)C#N)c2ccccc21	11	i	i	i	i	12	i
O=C1C(=O)N(CCS(=O)(=O)c2ccccc2)c2ccc(F)cc21	i	i	nt	i	i	nt	nt
Cc1noc(C)c1C(=O)OCC(=O)Nc1ncc(C(F)(F)F)cc1Cl	i	i	nt	i	i	nt	nt
Cc1ccccc1OCc1n(CC(=O)OC2CC(C)CCC2C(C)C)c2ccccc2[n+]1C (centres undefined)	23	i	i	i	i	41	27
O=C(N[C@@H]1CCC(=O)N(CC[C@H](Sc2ccccc2)c2ccccc2)CC1)OCc1ccccc1	i	i	nt	i	i	nt	nt
Cc1ccc(S(=O)(=O)N2[C@@H](c3ccc(C(C)(C)C)cc3)C(C(=O)O)=CC[C@H]2c2ccc(C(C)C)cc2)cc1	20	i	nt	i	i	15	i
CCOC(=O)N1CCC(NC(=O)C2=CCN(S(=O)(=O)c3ccc(OC)cc3)CC2)CC1	i	i	nt	i	i	nt	nt
O=C(NC(=S)Nc1nc(-c2ccccc2)cs1)c1cccs1	11.4	i	i	i	i	i	i
CCOc1ccc(NC(=O)/C=C/c2ccccc2)c([N+](=O)[O-])c1	13	i	i	i	i	i	i
Cc1ccc(S(=O)(=O)N2CCCN(C)CC2)cc1	i	i	nt	i	i	nt	nt
Cc1cccc(NS(=O)(=O)c2cc3c(cc2C)n(C)c(=O)c(=O)n3C)c1	i	i	nt	i	i	nt	nt
SMILES	MC4R ag barr	NOD2 RIPK2 PPI	TLR4 MyD88 comp	MC4R antag cAMP	TLR9-MyD88 block	MC4R barr ag	MOR-DOR barr ag
COc1cccc(-c2nc(NCc3cccnc3)c3ccccc3n2)c1O	16	i	nt	i	i	i	i
COc1ccc(NC(=O)Cn2cc(S(=O)(=O)Cc3ccccc3)c3ccccc32)c(OC)c1	i	i	i	i	i	nt	nt
CC(C)(C)c1ccc(OCc2ccc(C(=O)N/N=C/c3ccc(O)c(O)c3)cc2)cc1	25.3	i	i	i	i	9.8	i
CC1(C)C(=O)OC(/C=C\c2cccc([N+](=O)[O-])c2)C(C)(C)C1=O (centres undefined)	i	i	i	i	i	nt	nt
CCOC(=O)c1ccc(NC(=O)NNC(=O)CCc2ccc(OC)cc2)cc1	i	i	nt	i	i	nt	nt
COc1ccc(-c2cnc3c(NC(C)=O)cc(-c4cccc(C(=O)N(C)C)c4)cn23)cc1OC	i	i	nt	i	nt	nt	nt
COc1ccc(OCCSc2nnc(CCNC(=O)c3ccc(Cl)c(Cl)c3)n2C)cc1	i	i	i	i	i	nt	nt
CCCn1c(SCC(=O)c2ccc3c(c2)NC(=O)CO3)nc2ccccc21	i	i	i	i	i	nt	nt
CS(=O)(=O)c1ccc(-c2cc(NC=O)c3ncc(-c4ccc(F)cc4)n3c2)cc1	11	i	nt	i	nt	i	i
CC(C)[C@H](NC(=O)c1ccc(C(C)(C)C)cc1)C(=O)N1CCN(Cc2ccc3c(c2)OCO3)CC1	i	i	nt	i	i	nt	nt
CN/C=C1\C(=O)C(C)(C)Oc2ccc3ccc(=O)oc3c21	i	i	i	i	i	nt	nt
Cc1ccc(S(=O)(=O)N2CCC(C(=O)OCC(=O)N3CCc4ccccc43)CC2)cc1	i	i	i	i	i	nt	nt
CN(C(=O)COC(=O)CCC1CCCCC1)c1c(N)n(Cc2ccccc2)c(=O)[nH]c1=O	i	i	nt	i	i	nt	nt
CCC(Oc1cc(Cl)ccc1Cl)C(=O)NN1C(=O)C2C3CCC(C3=C(C)C)C2C1=O (centres undefined)	9.9	i	i	i	i	i	i
O=C(NC(=S)Nc1nc(-c2ccccc2)cs1)c1cncc(Br)c1	21.8	i	i	i	i	i	i
CN(Cc1ccccc1)/C(=N/O)c1cccc(Cl)c1	i	i	nt	i	i	nt	nt
COc1ccc(OC)c(-c2csc(NC(=O)Cc3ccccc3)n2)c1	i	i	nt	i	i	nt	nt
CCCC(C)(C)C(=O)N1CCC1(C)C(=O)NS(=O)(=O)c1cccc(Cl)c1 (centres undefined)	i	i	nt	i	nt	nt	nt
C[C@H]1CN(C2CCCCC2)C(=O)[C@@H]1CC(=O)Nc1ccc(Br)cc1	i	i	nt	i	i	nt	nt
Cc1cccc(NC(=S)N/N=C/c2ccc(Cl)c([N+](=O)[O-])c2)c1	22	i	i	i	i	i	i
COc1cc(NS(=O)(=O)c2ccc3c(c2)C(C)(C)C(=O)N3C)cc(OC)c1	i	i	nt	i	i	nt	nt
CCOc1ccccc1NC(=O)c1ccc(NC(=O)C2CCCO2)cc1 (centres undefined)	i	i	nt	i	i	nt	nt
O=C(Nc1ccc(C(=O)OC[C@@H]2CCCN3CCCC[C@H]23)cc1)c1cccc(Br)c1	12	i	i	i	i	i	i
COc1ccc(C(C)(C)C)cc1NC(=O)CCCN1C(=O)CN(C)C1=O	i	i	nt	i	i	nt	nt

High-throughput results from PubChem.
